# rCAG RNA binder: r(CAG) repeat RNA binding | inhibition, % at 3 µM | TO-PRO-1 dye displacement fluorescence | actives 1.3% (n = 370,000);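 active = inhibition above the plate cutoff, the mean of all test compounds on that plate plus 3 SD, cut at about 35% in these data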;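 note: 0% = DMSO alone and 100% = 100 µM mitoxantrone as full dye displacement; higher means more dye released from RNA so lower well fluorescence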
# NS3 helicase inh: HCV NS3 helicase inhibition | AID 1800 | actives 0.56% (n = 290,000) | NS3 helicase DNA unwinding, Cy5 molecular beacon fluorescence | inhibition, % at 10.9 µM;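 active = inhibition above the mean of all tested compounds plus 3 SD, set per campaign, cut at about 35% in these data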;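 note: 0% = DMSO wells and 100% = thioflavine S control wells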
#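 Assay system – hepatitis C virus NS3 helicase domain fragment enzyme · Buffer or medium – MOPS pH 6.5, MgCl2, DTT, Tween20, BSA · Reagent – Cy5/quencher beacon DNA duplex and ATP to start · Compound – single 10.9 µM dose · Timing – 1 h at 25 °C · Technique – Cy5 beacon fluorescence read at start and 1 h · Measure – % inhibition of unwinding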
# HCV core dimer: blocks dimerization of HCV core protein. TR-FRET GST/Flag-core106 dimerization, 1536-well. actives 0.33% (n = 300,000). inhibition, % at 5 µM;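 active = inhibition above the mean of all tested compounds plus 3 SD, set per screening campaign, cut at about 45% in these data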
#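 Assay system: Tagged HCV core106 pair (GST and Flag) | Buffer or medium: KF-containing HEPES buffer, pH 7.45, DTT, CHAPS, BSA | Also added: Eu donor and XL665 acceptor anti-tag antibodies | Dosing: One concentration, 5 µM, in 0.5% DMSO | Timing: 4 h at 22.5 °C | Technique: TR-FRET 671 and 617 nm emission | Repeats: Singlicate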
# TAAR1 ag: human TAAR1 agonism; Q96RJ0; CHO RD-HGA16 TAAR1, Fluo-8 calcium fluorescence; vehicle wells 0%, saturating PEA agonist 100%; activation, % at 3 µM; actives 0.99% (n = 360,000); AID 624467;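 active = activation above the mean activation of all test compounds in the run plus 3 SD, cut at about 38% in these data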
# Target sequence (Q96RJ0 whole entry, looked up): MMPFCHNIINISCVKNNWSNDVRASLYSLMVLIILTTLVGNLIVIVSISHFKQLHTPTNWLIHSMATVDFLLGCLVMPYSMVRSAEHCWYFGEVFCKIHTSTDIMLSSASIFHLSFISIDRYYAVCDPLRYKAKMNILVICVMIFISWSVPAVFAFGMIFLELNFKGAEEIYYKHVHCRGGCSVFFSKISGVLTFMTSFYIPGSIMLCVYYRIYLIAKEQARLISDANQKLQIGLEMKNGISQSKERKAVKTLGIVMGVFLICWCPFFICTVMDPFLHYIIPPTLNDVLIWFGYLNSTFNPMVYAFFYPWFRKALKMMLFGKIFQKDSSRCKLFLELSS
#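 System: CHO RD-HGA16 cells carrying human TAAR1 plus Gα16; Incubation: 17-24 h seeding, 75 min 37 °C dye, 30 min RT; Measured by: Fluo-8 fluorescence, 5 s baseline then 140 s kinetic read; Control set: DMSO and PEA EC100; Replication: single well for each compound.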
# TAAR1 antag: antagonists of human TAAR1 | inhibition, % at 3 µM | CHO RD-HGA16 TAAR1, Fluo-8 calcium fluorescence, antagonist | AID 624466 | Q96RJ0 | actives 1.5% (n = 360,000);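 active = inhibition above a per-plate cutoff, the mean inhibition of test compounds on that plate plus 3 SD, cut at about 49% in these data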;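 note: 0% = DMSO plus EC80 beta-PEA response and 100% = DMSO alone without agonist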
#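 System: RD-HGA16 CHO cells with stable hTAAR1 and Gα16 | Probe or stimulus: EC80 β-phenethylamine stimulus | Dosing: 3 µM, single point | Times: Dye loading 75 min at 37 °C, then 30 min room temperature | Measured by: Fluo-8 calcium-sensitive fluorescence | Read-out basis: % inhibition of agonist calcium response | Replicates: n of 1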
# nonsel antag count: nonselective antagonist in TAAR1 antagonist counter-screen; shares compounds with TAAR1 antag; counterscreen cell line, calcium fluorescence, antagonist mode; inhibition, % at 3 µM; actives 77% (n = 2,400); AID 651780; in the data active = inhibition above about 22%;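 note: CHO-Ga16 host cells stimulated with ATP at an EC80 level; 0% = agonist EC80 plus vehicle and 100% = vehicle without agonist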
# TAAR1 antag conf: confirmation of human TAAR1 antagonists; shares compounds with TAAR1 antag; TAAR1-expressing cells, fluorescence antagonist read-out; inhibition, % at 3 µM; actives 40% (n = 2,400); AID 651785; in the data active = inhibition above about 49%;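 note: CHO-Ga16 host cells challenged with agonist PEA near its EC80; 0% = agonist at EC80 plus vehicle and 100% = vehicle with no agonist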
# Ga16 nonsel ag: nonselective Ga16 agonist in TAAR1 antagonist counter-screen. shares compounds with TAAR1 antag. Ga16-expressing cells, calcium fluorescence, agonist counterscreen. activation, % at 3 µM. actives 18% (n = 2,400); in the data active = activation above about 12%;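 note: 0% = vehicle wells and 100% = saturating stimulus response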
# TAAR1 ag count: TAAR1 agonism, antagonist counter-screen | hTAAR1 cell line, fluorescence activation, agonist mode | shares compounds with TAAR1 antag | activation, % at 3 µM | actives 2% (n = 2,400); in the data active = activation above about 37%;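 note: CHO cells stably expressing TAAR1 with calcium dye readout; 0% = DMSO vehicle and 100% = full agonist response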
# Numbers without * were called inactive; / = no result shown. The list is not random: actives were taken first. Their share in the collection is about 3.7%.
SMILES,rCAG RNA binder,NS3 helicase inh,HCV core dimer,TAAR1 ag,TAAR1 antag,nonsel antag count,TAAR1 antag conf,Ga16 nonsel ag,TAAR1 ag count
CC(=O)Nc1ccc(S(=O)(=O)N(C)CC(=O)OCC(=O)NCc2ccco2)cc1,-2,/,-4,3,4,/,/,/,/
CC(C)C[C@H](NC(=O)c1[nH]cnc1C(=O)Nc1ccc(CNC(=O)OC(C)(C)C)cc1)C(=O)OC(C)(C)C,12,/,-4,5,27,/,/,/,/
CN(CCO)c1cccc2c1S(=O)(=O)N(Cc1cn(Cc3ccc(F)cc3)nn1)Cc1ccccc1O2,-1,/,/,/,/,/,/,/,/
Cc1cc(C)c(S(=O)(=O)N2CCN(C(=O)c3c(C)nn(-c4ccccc4)c3Cl)CC2)c(C)c1,7,/,/,13,68*,35*,46,8,5
O=C(NCc1ccccc1)C(c1ccccc1)N(C(=O)c1csnn1)c1ccccc1 (configuration not stated),-2,-4,2,11,62*,27*,49*,7,5
COc1ccccc1CCn1cnc(-c2ccc(F)cc2)c1CC(C)C,-1,/,/,27,63*,29*,62*,11,66*
COc1cc(-c2cc(C(=O)Nc3ccncc3)c3ccccc3n2)cc(OC)c1OC,4,/,/,23,61*,28*,48,8,6
O=C(/C=C/c1ccccc1)Nc1cccc(C(=O)NCCc2ccccc2)c1,2,/,/,13,68*,37*,57*,8,6
O=C1CCC(=O)N1c1ccc(-c2nc3sc4c(c3c(=O)o2)CCC4)cc1,1,-1,0,0,-27,/,/,/,/
O=C(c1cc2sccc2n1Cc1ccc(F)cc1)N1CCN(c2nc3ccccc3s2)CC1,4,-17,3,2,18,/,/,/,/
COc1cc(/C=C2/C(=O)CNC2=O)ccc1O,-28,10,8,2,-2,/,/,/,/
Cc1nn(-c2ccccc2)c(N2CCCC2)c1/C=N/NC(=O)c1ccccc1O,7,1,-2,8,19,/,/,/,/
CC(C)C[C@@H]1COc2cccc(N3CCCC3)c2S(=O)(=O)N1C,-2,/,/,/,/,/,/,/,/
Cc1cc(N2C(=O)C(O)=C(C(=O)c3ccco3)C2c2cccc(O)c2)no1 (configuration not stated),5,12,1,5,-22,/,/,/,/
CCN(CC)C(=O)CC[C@@H]1CC[C@]2(CCCN(C(=O)C3CCCCC3)C2)O1,-2,/,/,/,/,/,/,/,/
COc1ccccc1-c1nnc(SC/C(O)=C(\C#N)c2nc3ccccc3[nH]2)n1C1CCCCC1,21,-6,24,3,4,/,/,/,/
COC(=O)[C@]12C[C@H](CC(=O)N3CCC(c4ccccc4)CC3)C(=O)N(Cc3cccc4ccccc34)C1=C[C@H](C(C)(C)C)O[C@@H]2C,4,/,/,/,/,/,/,/,/
CCn1cnc2c(Nc3cc(F)cc(F)c3)nc(C#N)nc21,10,/,/,11,-6,/,/,/,/
Cc1cc(C(=O)CN2C(=O)C(=O)N(Cc3ccco3)C2=O)c(C)n1CCc1ccccc1,18,/,/,37,10,/,/,/,/
C=C(C)C(O)CC/C(C)=C/Cc1c(O)ccc(C(=O)/C=C/c2ccc(O)cc2)c1O (configuration not stated),27,/,/,9,70*,29*,29,7,7
COc1ccc(-n2nc(C(=O)NCC(=O)NCC3COc4ccccc4O3)c3ccccc3c2=O)cc1OC (configuration not stated),2,-6,-3,13,58*,27*,49*,7,5
COc1ccc(NC(=O)N(Cc2cc3cc(OC)ccc3[nH]c2=O)CC2CCCO2)cc1 (configuration not stated),-1,-6,4,13,56*,27*,41,7,5
COc1ccc(NC(=O)CNC(=O)c2nn(-c3ccc(OC)c(Cl)c3)c(=O)c3ccccc23)c(OC)c1,1,-5,6,10,61*,24*,49*,6,7
COC(=O)[C@@]12CCCCC3=C1N(CCC3)C(=O)[C@H]2CC(=O)N1CCC(c2ccccc2)CC1,4,/,/,/,/,/,/,/,/
Cc1ccccc1OCC(=O)Nc1ccccc1C(=O)NC1CC1,-1,/,-2,10,57*,24*,40,6,2
CCC(C)Sc1cccc(-c2nc3ccc(C)cn3c2NCc2ccccc2)c1 (configuration not stated),2,/,-3,13,91*,45*,76*,9,12
O=C(Nc1ccc2c(c1)OCO2)Nc1ccccc1F,-3,10,-2,1,-22,/,/,/,/
CC(C)N1CCN(c2ccc(OC[C@H]3CO[C@](Cn4cncn4)(c4ccc(Cl)cc4Cl)O3)cc2)CC1,0,/,-1,29,70*,32*,49*,15*,14
CN(CC(=O)Nc1ccc(Cl)c(C(F)(F)F)c1)C(=O)c1cc(-c2ccncc2)nc2ccccc12,4,/,-3,9,50*,33*,53*,10,10
